Bioassay records (PubChem BioAssay)
Sampled rows, rich in hits. Any-hit rate of the full collection: about 2.8%.
NPY-Y1 PAM-ag: potentiates or activates human NPY-Y1 receptor | NPY-Y1 expressing cells, potentiator/agonist activation | P25929 | activation, % at 3.6 µM | AID 1304 | 220,000 tested, 0.37% active; in the data active = activation above about 33%, passing the limit was not always enough;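 note: cells stimulated with NPY at EC10 then isoproterenol at EC100; 0% = low agonist plus stimulus and 100% = saturating agonist plus stimulus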
Target sequence (P25929 whole entry, looked up): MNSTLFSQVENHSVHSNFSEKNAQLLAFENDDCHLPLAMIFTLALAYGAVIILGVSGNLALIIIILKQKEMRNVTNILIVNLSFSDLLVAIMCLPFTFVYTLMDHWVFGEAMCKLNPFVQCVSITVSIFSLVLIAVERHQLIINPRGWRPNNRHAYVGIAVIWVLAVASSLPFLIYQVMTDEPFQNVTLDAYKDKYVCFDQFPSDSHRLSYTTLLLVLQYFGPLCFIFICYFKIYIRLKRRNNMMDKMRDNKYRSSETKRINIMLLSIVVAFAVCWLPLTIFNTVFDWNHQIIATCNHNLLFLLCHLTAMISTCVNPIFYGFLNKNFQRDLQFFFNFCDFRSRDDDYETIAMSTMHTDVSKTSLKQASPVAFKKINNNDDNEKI
Rad51 HR inh: Rad51 (human) homologous recombination inhibition. Q06609. hRad51 DNA strand exchange, fluorescence dequenching. inhibition, % at 10 µM. 200,000 tested, 0.085% active;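 active = inhibition above 40% at the single screening dose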;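 note: 0% = DMSO control wells and 100% = blanks with heterologous ssDNA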
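Read-out basis: percent inhibition relative to plate controls and blanks / Assay system: human Rad51 nucleoprotein filaments preassembled on unlabelled ssDNA / Timing: filaments 15 min 37 °C, then compound 30 min / Control set: per-plate controls and blanks / Technique: fluorescence dequenching at 485/520 nm / Compound: 10 µM final, single point / Also added: Fluorescein- and BHQ1-tagged 47-mer duplex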
NPY Y1 blocker: antagonists of human neuropeptide Y receptor Y1 | 200,000 tested, 1% active | P25929 | HEK293-CNG Y1 cells, membrane potential fluorescence; NPY at EC95, then isoproterenol | inhibition, % at 3.6 µM;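 active = inhibition above the campaign mean inhibition of all tested compounds plus 3 SD, cut at about 20% in these data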;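 note: 0% = DMSO wells given NPY plus isoproterenol and 100% = isoproterenol alone without NPY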
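Material: HEK293 cells with Y1 receptor plus CNG channel; times: compound incubation 1 h at room temperature, readout 45 min post-stimulation; signal: fluorescence, membrane potential probe; read-out basis: fluorescence ratio normalized to % inhibition between controls; benchmarks: full-block control isoproterenol-only wells, zero-block control NPY plus isoproterenol wells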
NPY-Y2 antag: blocks the human neuropeptide Y Y2 receptor. AID 793. inhibition, % at 2.7 µM. P49146. 140,000 tested, 0.99% active. NPY-Y2 expressing cells, antagonist mode;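 note: 0% = vehicle with agonist challenge and 100% = reference antagonist with challenge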
Measles CPE: protection of cells from measles virus | Measles virus-infected cells, CPE protection, absorbance | protection (pct of control), % at 4 µM | 140,000 tested, 1.5% active; in the data active = protection mostly above about 24%, no sharp cut-off; inactive = mostly below about 26%
NPY2 pot ag: potentiates or activates human NPY-Y2 receptor | P49146 | cells expressing NPY-Y2, potentiator/agonist read-out | activation, % at 3.6 µM | 220,000 tested, 0.45% active | AID 1359; in the data active = activation above about 27%;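 note: cells stimulated with NPY near EC25 plus isoproterenol at EC100; 0% = vehicle plus submaximal agonist and 100% = vehicle plus saturating agonist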
NPY-Y1 ant conf: human NPY-Y1 antagonism, confirmation | AID 1254 | shares compounds with NPY Y1 blocker | 1,200 tested, 21% active | HEK293-CNG NPY-Y1, membrane potential fluorescence, cAMP; NPY challenge against isoproterenol-raised cAMP | inhibition, % at 3.6 µM; in the data active = inhibition above about 20%;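 note: 0% = vehicle with agonist plus stimulus and 100% = stimulus alone without agonist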
NPY-Y2 antag ct: human NPY-Y2 antagonism in NPY-Y1 counter-screen; shares compounds with NPY Y1 blocker; HEK293 NPY-Y2 CNG membrane potential fluorescence; cells given NPY, then isoproterenol; inhibition, % at 3.6 µM; 1,200 tested, 28% active; AID 1255;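 note: 0% = DMSO with agonist challenge and 100% = reference antagonist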
* marks the source's active call; other numbers are inactive results; . = no result given. Cut-off read from the data, not from the text of the source, unless noted: active = inhibition above about 17%; inactive = the rest.

SMILES	NPY-Y1 PAM-ag	Rad51 HR inh	NPY Y1 blocker	NPY-Y2 antag	Measles CPE	NPY2 pot ag	NPY-Y1 ant conf	NPY-Y2 antag ct
Cn1c(=O)c2c(nc(SCCN3CCOCC3)n2Cc2ccccc2Cl)n(C)c1=O	-25	3	-3	0	16	0	.	.
O=c1oc2ccccc2cc1-c1nc(-c2cccs2)cs1	-28	-2	30*	13	18	-2	11	8
COc1ccc(Oc2cn[nH]c2-c2ccc(O)cc2O)cc1	-34	-6	61*	3	6	6	40*	2
CCOc1cc(/C=N/NC(=O)c2cccnc2)ccc1OCC(=O)N1CCOCC1	-13	2	-3	-3	4	18	.	.
O=c1[nH]c2ccccc2nc1/C=C/c1ccc(Cl)cc1	8	13	-4	.	.	-4	.	.
CCCn1c(NC(=O)c2ccc(Cl)c(S(=O)(=O)N3CCCC3)c2)nc2ccccc21	-74	5	22*	11	5	-38	13	22*
Cc1ccc2nc3c(c(Nc4ccccc4)c2c1)CCC3	-36	16	.	.	.	-33	.	.
COC(=O)c1ccc(CC(=O)c2ccc(O)cc2O)o1	23	-16	-5	1	9	24	.	.
COC(=O)c1ccccc1NC(=O)c1ccc(COc2ccc(C)c(C)c2)o1	-5	2	29*	10	0	5	10	12
COC(=O)c1cc2c(ccn2-c2ccc(F)cc2)n1CC(=O)N1CCN(C(=O)c2ccco2)CC1	-15	-9	-1	4	4	3	.	.
COc1ccc(-c2nc(CN3CCN(c4cc(C)nc(C)c4)CC3)c(C)o2)c2ccccc12	-23	11	23*	.	.	-9	15	29*
Cc1cc(C)nc(NC(=O)c2ccc(COc3ccccc3Cl)cc2)c1	-1	-63	5	.	.	5	.	.
O=C(N/N=C/c1ccc2c(c1)OCO2)C1COc2ccccc2O1 (centres undefined)	-9	0	-1	6	6	-11	.	.
COc1cc(OC)c(NC(=S)NCc2ccc(F)cc2)cc1Cl	14	17	-5	.	.	2	.	.
O=C(COC(=O)CCC(=O)c1ccc2c(c1)OCCO2)NCc1ccc2c(c1)OCO2	-28	10	21*	7	13	-12	12	9
CCOc1ccccc1-c1nc(C(N)=O)c2[nH]c(=O)n(-c3cccc(C)c3)c2n1	4	.	24*	17	5	-5	13	6
CC1CCCN(Cc2cccc(Oc3ccccc3)c2)C1 (centres undefined)	-13	6	25*	13	7	-10	10	10
CCN1CCc2c(C#N)c(NCc3ccccc3)nc(N(CC)CC)c2C1	-38	1	34*	13	4	-21	11	28*
COc1ccc(CCNC(=O)CSc2nc3[nH]ncc3c(=O)[nH]2)cc1OC	12	-1	-1	.	.	12	.	.
Oc1ccccc1OCc1nc2ccccc2s1	-20	2	1	2	24	-3	.	.
Cn1c(=O)c(C(=O)COc2ccc(F)cc2Cl)c(N)n(Cc2ccccc2)c1=O	0	-2	32*	.	.	-19	10	55*
CCC(C)NC(=O)CCC(=O)Nc1ccc2nc(N3CC(C)CC(C)C3)cc(C)c2c1 (centres undefined)	6	1	9	.	.	4	.	.
COc1ccccc1CNC(=O)c1ccc(OC(C)C)cc1	11	-19	-2	.	.	-2	.	.
Cc1ccc2nc(NC(=O)COC(=O)c3ccco3)sc2c1	-7	-3	-5	2	20	13	.	.
CCOC(=O)COc1nc(-c2ccco2)cc(-c2ccco2)c1C#N	-7	1	.	.	.	-33	.	.
SMILES	NPY-Y1 PAM-ag	Rad51 HR inh	NPY Y1 blocker	NPY-Y2 antag	Measles CPE	NPY2 pot ag	NPY-Y1 ant conf	NPY-Y2 antag ct
COC(=O)c1ccccc1NC(=O)c1cc(OC)cc(OC)c1	-28	-14	21*	4	5	-7	9	12
CCC(C)(C(=O)NC1CCCC1)N(Cc1ccco1)C(=O)Cc1cccs1 (centres undefined)	-2	-2	49*	7	11	-7	22*	12
CCCCONc1ncnc2nonc12	7	2	4	3	6	1	.	.
CCC/C=C(\CCC)C(NC(=O)OCC(C)C)c1ccc(C(=O)OC)cc1 (centres undefined)	-41	-7	22*	14	7	-7	27*	26*
CCOc1ccccc1-c1nn2c(Cc3ccccc3)nnc2s1	-74	9	52*	10	9	-19	32*	59*
O=C(Cc1cccc(C(F)(F)F)c1)Nc1ccccc1	-13	-10	2	.	.	9	.	.
Cc1cc(C)cc(NC(=O)c2oc3ccccc3c2COc2ccccc2)c1	-31	-4	23*	-1	2	-18	5	12
COc1cc(/C=C/C(=O)O)cc(S(=O)(=O)Nc2ccc3c(c2)OCO3)c1OC	-7	8	-2	.	.	6	.	.
O=C(C[n+]1cc(-c2ccccc2)n2c1CCCCC2)c1ccc(Br)cc1	-9	2	42*	.	.	-9	22*	19*
COC(=O)c1ccc(CSc2nc3c(cnn3-c3ccc(C)cc3)c(=O)[nH]2)o1	-29	-84	27*	10	19	-2	3	10
Cc1cc2c(=O)n(Cc3ccco3)c(SCC(=O)N3CCCc4ccccc43)nc2s1	-8	3	22*	8	18	-12	1	4
CCn1nnc(-c2ccccc2NC(=O)c2ccc(-n3cnnn3)cc2)n1	12	-3	23*	6	13	-6	14	6
Cc1ccc(-c2ccc(C(=O)O)[nH]2)cc1	-39	0	28*	11	2	-43	7	8
CCCC(OC(=O)CN1C(=O)COc2ccccc21)C(=O)NC1CCCC1 (centres undefined)	2	.	24*	11	6	-20	1	4
O=C1N(Cc2cccc(Cl)c2)C[C@@H]2C[C@@H](c3ccco3)N3CCC[C@@]123	3	-3	22*	.	.	-15	12	6
O=C(COC(=O)C1CCN(C(=O)c2ccc(Cl)cc2)CC1)c1ccco1	12	1	11	0	4	-8	.	.
COc1ccc(CN2CCC(CO)(CCOc3ccccc3)CC2)c(OC)c1C	-15	5	24*	.	.	-22	11	17
